# MCL1-BIM inh = inhibitors of MCL1 binding to BIM-BH3, primary screen, biochemical, fluorescence polarization | Induced myeloid leukemia cell differentiation protein Mcl-1 (Homo sapiens), Q07820 | GST-MCL1 / FITC-Bim-BH3 fluorescence polarization | inhibition, % at 10.9 µM | hit rate 0.68% among 320,000 | AID 2057, 2009;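 active means inhibition above the mean inhibition of all tested compounds plus 3 SD, set per campaign, cut at about 40% in these data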;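 further: 0% = DMSO wells and 100% = unlabeled Bim-BH3 peptide control; higher means more loss of mP so more displacement of Bim peptide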
# Mcl1 Noxa PPI = Mcl-1/Noxa binding inhibitors, primary screen, biochemical, TR-FRET, 1536-well; hit rate 1.5% among 220,000; TR-FRET Mcl-1/Noxa peptide binding, 2 h; Induced myeloid leukemia cell differentiation protein Mcl-1 (Homo sapiens), Q07820; AID 1022, 2008; inhibition, % at 21.7 µM;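 active means compounds that cut the protein-peptide binding signal by more than 50% relative to plate controls in a single-dose test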;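 further: His-tagged Mcl-1 with rhodamine Noxa BH3 peptide and terbium anti-His antibody; 0% = Mcl-1 plus Noxa peptide wells and 100% = peptide-only wells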
# Mcl1 Bid PPI = Mcl-1/Bid binding inhibitors, primary screen, biochemical, TR-FRET, 1536-well; TR-FRET Mcl-1/Bid-Dy647 peptide binding; inhibition, % at 21.7 µM; AID 1021, 2008; hit rate 0.97% among 220,000; Induced myeloid leukemia cell differentiation protein Mcl-1 (Homo sapiens), Q07820;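 active means compounds that cut the binding signal by more than half at the single screening dose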;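 further: His-tagged Mcl-1 with europium anti-His antibody binding Bid BH3 peptide; 0% = Mcl-1 plus peptide wells and 100% = peptide-only wells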
# EBV gp42 inh = Epstein-Barr virus gp42 inhibitors, primary screen, biochemical, uHTS, fluorescence polarization; Glycoprotein 42 (Epstein-Barr virus (strain AG876)), Q1HVG2; Fluorescence polarization binding assay, mP read-out; inhibition, % (tested at 21.74 µM); hit rate 0.42% among 220,000; in the data active means inhibition above about 50%
# Target sequence (Q1HVG2 whole entry, looked up): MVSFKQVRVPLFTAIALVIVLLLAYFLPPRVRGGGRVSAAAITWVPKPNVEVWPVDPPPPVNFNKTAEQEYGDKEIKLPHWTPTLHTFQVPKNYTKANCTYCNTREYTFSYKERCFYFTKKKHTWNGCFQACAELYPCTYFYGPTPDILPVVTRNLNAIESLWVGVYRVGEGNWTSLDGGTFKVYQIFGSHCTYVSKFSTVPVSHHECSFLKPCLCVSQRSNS
# RBBP9 inh = human RBBP9 inhibitors, primary screen, biochemical, fluorescence polarization, FP-Rh probe, HTS. recombinant RBBP9. inhibition, % at 7.94 µM. hit rate 0.2% among 220,000. AID 1515, 2009;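 active means inhibition above the campaign mean of all tested compounds plus 3 SD, cut at about 14% in these data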;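 further: plate controls were DMSO wells with RBBP9 for no effect and wells lacking RBBP9 protein for full effect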
# Target sequence (O75884 whole entry, looked up): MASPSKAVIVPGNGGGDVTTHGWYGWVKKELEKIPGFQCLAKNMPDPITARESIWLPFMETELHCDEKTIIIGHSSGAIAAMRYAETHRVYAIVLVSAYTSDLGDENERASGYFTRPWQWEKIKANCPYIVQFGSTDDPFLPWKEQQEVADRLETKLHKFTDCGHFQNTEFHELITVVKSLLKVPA
#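 System: RBBP9 protein / Buffer or medium: Tris/NaCl buffer pH 8.0 with 0.1% Pluronic / Probe or stimulus: Serine-hydrolase probe FP-Rh, 375 nM pre-mixing / Dosing: 7.94 µM single dose, 0.794% DMSO / Times: enzyme-compound preincubation 30 min, then probe labeling 45 min, 25 °C / Technique: fluorescence polarization (mP), excitation 525 nm, emission 598 nm / Replication: singlicate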
# Mcl-1 Bim block = inhibitors of Bim peptide binding to Mcl-1, primary screen, biochemical, bead-based flow cytometry, multiplex; Bim peptide-Mcl-1 binding; inhibition, % at 10 µM; hit rate 0.1% among 190,000; AID 1009, 2008; in the data active means inhibition above about 40%;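 further: 0% = no compound tracer wells and 100% = peptide blocker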
# BCLXL inh confirm = Bcl-xL inhibitors blocking Bim BH3 binding, confirmation, counter-screen for MCL1 inhibitor project, biochemical, fluorescence polarization; hit rate 54% among 1,700; AID 2166, 2009; GST-Bcl-xL / FITC-Bim BH3 peptide FP binding; shares compounds with MCL1-BIM inh; inhibition, % at 10.9 µM;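 active means inhibition above a cutoff equal to the mean inhibition of all tested compounds plus 3 SD, cut at about 30% in these data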;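 further: 0% = DMSO wells and 100% = unlabeled Bim BH3 control peptide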
# Target sequence (Q07817 whole entry, looked up): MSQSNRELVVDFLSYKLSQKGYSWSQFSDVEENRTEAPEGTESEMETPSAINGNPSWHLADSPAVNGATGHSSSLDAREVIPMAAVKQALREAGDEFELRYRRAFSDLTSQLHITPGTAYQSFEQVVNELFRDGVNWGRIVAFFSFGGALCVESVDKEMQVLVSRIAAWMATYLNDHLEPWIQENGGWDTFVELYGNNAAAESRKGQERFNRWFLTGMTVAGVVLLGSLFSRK
# MCL1 BIM confirm = inhibitors of MCL1 binding to BIM-BH3, confirmation, biochemical, fluorescence polarization, triplicate | shares compounds with MCL1-BIM inh | GST-MCL1 / FITC-Bim-BH3 fluorescence polarization | inhibition, % at 10.9 µM | hit rate 61% among 1,700 | AID 2168, 2009;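 active means inhibition above the average of all tested compounds plus 3 SD, cut at about 40% in these data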;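 further: 0% = DMSO wells and 100% = unlabeled Bim-BH3 control peptide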
# * = called active by the depositor; i = inactive; . = no result shown; + = active, no number. An excerpt weighted towards active compounds, which were near 2.2% of everything screened.
SMILES,MCL1-BIM inh,Mcl1 Noxa PPI,Mcl1 Bid PPI,EBV gp42 inh,RBBP9 inh,Mcl-1 Bim block,BCLXL inh confirm,MCL1 BIM confirm
Cc1onc(-c2ccccc2Cl)c1C(=O)NCc1ccc2c(c1)cc(C)n2C,77*,-7,-139,-1,.,.,34*,47*
COC(=O)C1=COC(C)C2CN3CCc4c([nH]c5ccccc45)C3CC12 (configuration not stated),91*,9,-30,19,1,25,62*,80*
Nc1nnnn1/N=C/c1cc(Cl)ccc1O,26,.,.,.,.,.,.,.
O=C(CSc1nnc(-c2ccco2)n1Cc1ccccc1)c1ccccc1,-7,10,12,-16,-9,12,.,.
O=C(CSc1nnc(Nc2ccccc2F)s1)NCc1ccco1,.,30,-54,10,7,0,.,.
O=S(=O)(/N=C(/Nc1ccc(F)cc1F)c1ccccc1)c1ccccc1,-4,-3,-9,-7,-5,0,.,.
CCN(CC)C(=O)CSc1ncnc2c(-c3cccs3)nsc12,64*,-3,5,-15,-9,-1,14,32
CCNC(=O)COC(=O)c1cc(-c2ccco2)nc2ccccc12,50*,81*,-40,45,-3,.,29,76*
O=[N+]([O-])c1cccc(Oc2cnccn2)c1,41*,.,.,.,.,.,5,2
O=C1CCC(C(=O)N2CCSCC2)CN1CCc1cccc(F)c1 (configuration not stated),7,.,.,.,.,.,.,.
CN(C)c1ccc(/C=C(\C#N)C(=O)c2ccccc2)cc1,-149,21,-60,-70,-11,.,.,.
CC1CCCCC1NC(=O)C1CCCN(S(=O)(=O)c2ccc(-n3cnnn3)cc2)C1 (configuration not stated),6,.,.,.,.,.,.,.
O=C(C[n+]1cc(Br)cc(Br)c1)c1ccc(Cl)cc1,-5,.,.,.,.,.,.,.
CCN(CC)C(=O)COc1ccc2c(-c3ccccc3)cc(=O)oc2c1,+,.,.,.,.,.,2,-3
CC1(C)Cc2c(c(-c3ccco3)[nH]c(=O)c2C#N)CS1,148*,8,-45,32,-2,-3,94*,125*
NC(=O)c1ccsc1NC(=O)COC(=O)c1cnccn1,18,.,.,.,.,.,.,.
C=CCN1C=CC(=O)CC1,131*,-8,-95,-13,.,.,5,-2
C=CCn1c(C)cc(C(=O)COC(=O)/C=C/c2c(C)nn(C3CCS(=O)(=O)C3)c2Cl)c1C (configuration not stated),4,.,.,.,.,.,.,.
Oc1ccccc1Nc1nc(NCC2CCCO2)c2ccccc2n1 (configuration not stated),6,35,-53,-14,-3,3,.,.
O=C(CSc1nncn1-c1ccccc1)N1CCCC1,-1,.,.,.,.,.,.,.
CCOC(=O)c1c2c3c(cccc3n(C)c1=O)C(=O)c1ccccc1-2,54*,.,.,.,.,.,76*,90*
Nc1ccc(C(=O)N/N=C\c2cc(N=Nc3cccc4ccccc34)ccc2O)cc1,66*,.,65*,14,-4,0,12,72*
Cc1ccc2c(c1)N(CC(=O)NCCCN1C(C)CCCC1C)C(=O)c1cccnc1O2 (configuration not stated),7,.,.,.,.,.,.,.
COc1ccc(OCC(=O)NCCCCCCNC(=O)COc2ccc(OC)cc2)cc1,-12,.,.,.,.,.,.,.
CN1C(=O)c2cccc3c(N(C)C)ccc(c23)C1=O,89*,.,.,.,.,.,31*,33
SMILES,MCL1-BIM inh,Mcl1 Noxa PPI,Mcl1 Bid PPI,EBV gp42 inh,RBBP9 inh,Mcl-1 Bim block,BCLXL inh confirm,MCL1 BIM confirm
CC(C)c1ccc(C2NC(=O)CCC2[N+](=O)[O-])cc1 (configuration not stated),1,1,-21,-10,-5,5,.,.
CC(=O)Nc1ccc(N/C=C2/CCCC2=O)cc1,80*,3,-62,-23,-3,.,1,-2
Cc1cc(SCC(=O)N/N=C/c2ccc(O)c(O)c2)nc2ccccc12,49*,.,.,.,.,.,47*,74*
CCc1nc(N2CCN(C(=O)c3ccco3)CC2)c(C#N)c2c1COC(C)(C)C2,-2,.,.,.,.,.,.,.
Cc1cccc(CNc2ncnc3ccc(-c4ccccc4Cl)cc23)c1,3,.,.,.,.,.,.,.
O=C(O)c1ccc(-c2ccc(/C=c3/sc4nc5ccccc5n4c3=O)o2)cc1Cl,40*,.,.,.,.,.,-13,-21
O=C(CSc1nc2ccccc2s1)Nc1cc(S(=O)(=O)N2CCOCC2)ccc1O,43*,105*,32,-17,-3,13,23,49*
CCCc1nnc(NC(=O)CCC(=O)N2CCN(Cc3cc(Cl)ccc3OC)CC2)s1,4,.,.,.,.,.,.,.
COc1ccccc1NC(=O)COC(=O)c1cc2ccccc2cc1O,7,.,.,.,.,.,.,.
CCN1/C(=C/C=C/c2sc3ccccc3[n+]2CC)Sc2ccccc21,+,.,.,.,.,.,+,+
O=C(Cn1nnc(-c2ccccc2)n1)N/N=C/c1cccc([N+](=O)[O-])c1O,46*,44,-109,-8,-6,0,47*,87*
O=C(CCN1C(=O)c2ccccc2C1=O)Nc1ccc(-c2nc3ccccc3s2)cc1,-22,5,18,-14,-8,1,.,.
O=C(CN(c1cc(Cl)ccc1Cl)S(=O)(=O)c1ccccc1)N1CCOCC1,2,.,.,.,.,.,.,.
Cc1ccc(C(=O)N2CCCN(c3nc4cc5c(cc4cc3C#N)OCO5)CC2)cc1,98*,.,.,.,.,.,-3,-5

# Source: PubChem BioAssay (several laboratories)
